Measurements of several laboratories.
Each line is one published result; the experiments were not run side by side.
Target: RAC-gamma serine/threonine-protein kinase (AKT3, Homo sapiens, UniProt Q9Y243)

C[C@@H]1CCN(c2nccc(-c3cnn4ncccc34)n2)C1  remaining binding (binding; 1 µM): 78%
O=C(NCCCN1CCOCC1)c1ccc(Nc2nccc(-c3cc4ccccc4s3)n2)cc1  remaining binding (binding; competition with immobilised ligand; 1 µM): 100%
Cc1nc(C2CCN(C(=O)c3ccc(OC(F)(F)F)cc3N)CC2)c2ncc(N3CCN(C)CC3)cc2n1  remaining binding (cell-free assay; competition with immobilised ligand; 1 µM): 95%
O=C(Nc1c[nH]nc1C(=O)NC1CCNCC1)c1cc(F)cc(F)c1  remaining binding (binding; competition with immobilised ligand; 1 µM): 100%
O=C1NC(c2ccccn2)Sc2ccccc21 (stereo not drawn)  remaining binding (cell-free assay; competition with immobilised ligand; 1 µM): 100%
F[C@@H]1CCN(c2nccc(-c3cnn4ncccc34)n2)C1  remaining binding (binding; 1 µM): 93%
Nc1ncc2c(n1)-c1c([nH]c3ccc(C#CC4CC4)cc13)CCCC2  remaining binding (binding; competition with immobilised ligand; 1 µM): 69%
CNC(=O)[C@@H]1CC[C@@H](n2c(-c3ccc4cnccc4c3)nc3ccc(C(=O)NCc4cccc(C(N)=O)c4)cc32)C1  remaining binding (binding; competition with immobilised ligand; 1 µM): 100%
c1ccc(N2CCN(Cc3nc4ccccc4[nH]3)CC2)nc1  remaining binding (binding; competition with immobilised ligand; 1 µM): 100%
COc1cnc(Nc2cccc(S(N)(=O)=O)c2)nc1N1CCN(c2ccccc2)CC1  remaining binding (binding; competition with immobilised ligand; 1 µM): 100%
Cc1noc([C@H]2C[C@@H](c3ccc(C(F)(F)F)cc3)CN(C(=O)N3CCS(=O)(=O)C3)C2)n1  remaining binding (cell-free assay; competition with immobilised ligand; 1 µM): 100%
COc1ccnn2ncc(-c3ccnc(N(C)C)n3)c12  remaining binding (binding; 1 µM): 98%
C[C@@H]1CN(c2cc(-c3n[nH]c4ccc(OC5(C)CC5)cc34)ncn2)C[C@H](C)O1  remaining binding (cell-free assay; competition with immobilised ligand; 0.1 µM): 86%
C=CC(=O)N1CCC(C(=O)NCC(=O)N2CCN(c3nc(-c4cnc(N)nc4C(F)F)nc(N4CCOCC4)n3)CC2)CC1  remaining binding (binding; competition with immobilised ligand; 1 µM): 100%
Cc1cnn2ncc(-c3ccnc(N(C)C)n3)c2c1  remaining binding (binding; 1 µM): 98%
O=C(c1ccc(Nc2ncc(Cl)c(-c3ccc(Cl)s3)n2)cc1)N1CCC(N2CCCC2)CC1  remaining binding (binding; competition with immobilised ligand; 1 µM): 100%
N[C@H]1CCN(c2nccc(-c3cnn4ncccc34)n2)C1  remaining binding (binding; 1 µM): 100%
c1cncc(-c2cccc(Nc3nccc(NC4CCCCC4)n3)c2)c1  remaining binding (binding; competition with immobilised ligand; 10 µM): 69%
Cc1cnc(Nc2ccc(C(=O)N3CCC(N4CCCC4)CC3)cc2)nc1-c1cc2ccccc2s1  remaining binding (binding; competition with immobilised ligand; 1 µM): 100%
CCCOc1ccc([C@H]2[C@H](C(=O)O)[C@@H](c3ccc4c(c3)OCO4)CN2CC(=O)Nc2c(CC)cccc2CC)cc1  remaining binding (cell-free assay; competition with immobilised ligand; 1 µM): 82%
CN(C)c1nccc(-c2cnn3ncccc23)n1  remaining binding (binding; 1 µM): 100%
